Compounds with a hit are over-represented: about 6.4% of the library has one in this group of screens.
E coli WT exp = growth inhibitors of E. coli BW25113 wild type; OD600 absorbance; growth inhibition, % at 100 µM; 98,000 tested, 0.15% active; AID 710;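 active = growth inhibition above about 50% at one test dose, limit read from the data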;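 note: growth measured after 20 h incubation at 37 °C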
Fibroblast inh = blocks proliferation of human lung fibroblasts | LL 47 human lung fibroblast viability, ATP luminescence; stronger effect = lower value | viability, % at 10 µM | 85,000 tested, 1.1% active;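 active = viability at or below 50% in the single dose screen; inactive = viability above 50%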;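 note: compound exposure lasted 72 h before the ATP readout; 100% = median luminescence of untreated cell-only wells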
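Signal: luminescent ATP detection, CellTiter-Glo; assay system: LL 47 human lung fibroblasts; input: 1,150 cells/well; incubation: overnight cell rest, 72 h compound treatment at 37 °C; measure: % viability versus median cells-only luminescence; medium: IMEM growth medium with 15% fetal bovine serum; dosing: compound addition at 0.1% DMSO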
H69AR inhibit = blocks growth of human H69AR lung tumor cells | 85,000 tested, 6% active | viability, % at 10 µM | H69AR lung tumor viability, ATP luminescence, 72 h; stronger effect = lower value | AID 598;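 active = viability at or below 40%; inactive = viability above 40%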;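 note: multidrug resistant small cell line overexpressing MRP-1 efflux transporter; 100% = mean luminescence of untreated control wells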
Ecoli tolC = E. coli tolC mutant growth inhibition; E. coli BW25113 tolC mutant growth, OD615; growth inhibition, % at 10 µM (by protocol); 65,000 tested, 2.2% active;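 active = growth inhibition at or above a cutoff equal to the mean over every tested compound plus 3 SD, cut at about 60% in these data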;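 note: growth measured after 20 h incubation at 37 °C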
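Test system – E. coli BW25113 ΔtolC::kan, tolC deletion mutant strain · Detection – OD at 615 nm · Buffer or medium – LB with kanamycin 50 µg/mL · Times – 20 h compound exposure of bacteria at 37 °C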
HUVEC prolif 384 = blocks proliferation of human endothelial cells. HUVEC proliferation, CellTiter-Glo luminescence, 72 h; stronger effect = lower value. viability, % at 10 µM (by protocol). 86,000 tested, 1.1% active. AID 648;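 active = viability at or below 30%; inactive = viability above 30%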;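 note: 100% = median luminescence of DMSO-only cell control wells on each plate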
Jurkat tox 60K = cytotoxic compounds reducing Jurkat cell viability; Jurkat E6.1 viability, ATP luminescence, 48 h; inhibition, % at 4 µM; 56,000 tested, 1.2% active;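 active = inhibition above the mean inhibition of all tested compounds plus 3 SD, cut at about 28% in these data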
The depositor's hits bear a star; nt = no result shown.

SMILES	E coli WT exp	Fibroblast inh	H69AR inhibit	Ecoli tolC	HUVEC prolif 384	Jurkat tox 60K
COc1ccc2cc3cc(C(=O)NCC4COc5ccccc5O4)oc3nc2c1 (configuration not stated)	-3	nt	nt	3	nt	-3
Cc1cc(Cl)ccc1OCCCC(=O)NO	21	81	3.1*	2	92	93*
CCCc1nc2ccccc2c(C(=O)OCC(=O)Nc2cccc(S(=O)(=O)N3CCOCC3)c2)c1CC	-5	101	35*	nt	55	nt
COC(=O)c1cc(COc2ccc3c(c2)oc(=O)c2ccccc23)c(C)o1	-4	98	20*	nt	25*	nt
Cn1c(SC/C=C/c2ccccc2)nnc1-c1ccco1	5	109	91	-6	96	3
CCOc1ccc(C(=O)c2ccc(OCC)c(N)c2)cc1N	5	90	13*	2	55	12
Nc1c(S(=O)(=O)c2cccs2)c2nc3ccccc3nc2n1/N=C/c1cccc(O)c1	-6	56	4.0*	-7	4.9*	9
CCOC(=O)c1cn2c3c(c(F)c(F)c(F)c3c1=O)SC(N1CCCC1)=N2	nt	80	68	59	75	8
CCOc1ccc2cc(/C=C/C(=O)c3ccco3)c(Cl)nc2c1	-17	97	2.4*	nt	76	nt
Oc1ccc(-c2nc3ccccn3c2NCc2ccco2)cc1	0	107	82	nt	88	nt
COc1cc2c3nnc(-c4ccc(F)cc4)c-3cn(Cc3cccc(C)c3)c2cc1OC	-7	3.2*	1.1*	nt	2.3*	nt
O=C(O)CCC(=O)CCC(=O)c1ccc(Cl)cc1	-9	115	74	-1	101	nt
CCc1c(O)nc(SCc2ccccc2)n(C(C)CC)c1=O (configuration not stated)	8	100	102	70*	106	-13
COC(=O)c1ccc(CSc2nc3ccccc3[nH]2)o1	14	109	92	nt	97	nt
CN1/C(=C/C2CC(=O)N(c3ccc([N+](=O)[O-])cc3)C2=O)C(C)(C)c2ccccc21 (configuration not stated)	5	105	98	nt	113	nt
CCc1ccc(C(=O)Cn2ncc(Cl)c(Cl)c2=O)cc1	-1	29*	6.1*	nt	6.8*	nt
O=C(CSc1ncnc2c1cnn2Cc1ccccc1)Nc1ccc2c(c1)OCCO2	-10	94	34*	-12	95	-9
CCOC(=O)c1[nH]c2c(c1C)C(=O)CC(c1ccc(F)cc1)C2 (configuration not stated)	1	58	100	-10	54	95*
CCCC1=C(C(=O)OCC)C(c2cc(Cl)cc(OC)c2OCC(=O)OCC)NC(=O)N1 (configuration not stated)	6	91	77	83*	91	-4
Cc1nnc(NC(=O)c2c(-c3ccccc3)noc2C)s1	-6	105	109	nt	101	nt
CCCC(=O)c1ccc(N2CCCCCC2)c(F)c1	-8	101	97	68*	104	-3
Cc1csc(NC(=O)CSc2nnc(-c3ccc(S(=O)(=O)N4CCCC4)cc3)o2)n1	-9	96	34*	-3	113	5
CC(=O)Oc1cc2oc(=O)cc(C)c2cc1OC(C)=O	16	84	36*	3	78	14
CC(=O)Nc1ccc(C(=O)CSc2nnc3scc(-c4ccccc4)n23)cc1	-2	95	53	0	92	3
CCN1CCN(C(=O)C2CCN(C(=O)c3cc4sccc4n3CC)CC2)CC1	7	97	83	-10	96	-2
SMILES	E coli WT exp	Fibroblast inh	H69AR inhibit	Ecoli tolC	HUVEC prolif 384	Jurkat tox 60K
CCNC(=O)CCn1nc(-c2ccc(Cl)cc2)c2ccccc2c1=O	2	91	69	20	79	nt
COc1cc(NC(=O)COC(=O)c2nc3nc(C)cc(C)n3n2)cc(OC)c1	2	106	85	nt	97	nt
CC(=O)NNC(=O)C(O)(c1ccccc1)c1ccccc1	-1	nt	nt	nt	nt	nt
CCOC(=O)c1ccc(NC(=O)CCc2nc(-c3ccccc3Cl)no2)cc1	5	95	29*	99*	45	2
COc1cc2c(cc1OC)C(c1ccc(-c3ccc(Cl)cc3Cl)o1)=NCC2	-25	nt	nt	nt	nt	nt
Cc1ccc(-c2nn3c(C)nnc3s2)cc1NC(=O)c1ccc(-c2cccc(Cl)c2)o1	3	99	4.2*	19	36	4
Cc1ccc2nc(SCC(=O)Nc3nnc(SCC(N)=O)s3)[nH]c2c1	4	nt	nt	nt	nt	nt
CCOC(=O)/C=c1\s/c(=C\c2c(OCC)ccc3ccccc23)c(=O)n1CC(=O)NCC1CCCO1 (configuration not stated)	-10	89	30*	nt	78	nt
Cc1sc2nc(CN(Cc3cccs3)C(=O)NC3CCCCC3)[nH]c(=O)c2c1C	-15	nt	nt	89*	nt	-4
COC(=O)C(C)Sc1nnc2n(-c3cccc(C)c3)c(=O)c3c4c(sc3n12)CCCC4 (configuration not stated)	-2	90	82	29	107	-1
COc1ccc(CN=C(C)c2c(C(F)(F)F)[nH]n(-c3nc4ccccc4s3)c2=O)cc1	-12	101	13*	nt	22*	nt
CCCCCOC(=O)c1[nH]c2c(c1C)C(=O)CC(c1ccco1)C2 (configuration not stated)	nt	nt	nt	32	nt	101*
CC1(C)COCN1S(=O)(=O)c1ccc(C(=O)Nc2nnc(-c3ccc(Cl)s3)o2)cc1	6	nt	nt	99*	nt	17
COc1cc(OC)cc(-n2nnnc2SCC(=O)N2CCCc3ccccc32)c1	-10	98	81	84*	82	4
Cc1ccc(-c2noc(CNCCCN(C)C)n2)cc1	2	102	nt	6	90	-11
Cc1ccc(S(=O)(=O)c2cc3c(=O)n4ccccc4nc3n(Cc3ccco3)c2=N)cc1C	-16	73	7.8*	17	87	-1
COc1ccccc1N1CCN(C(c2ccc(Cl)cc2)c2nnnn2C(C)(C)C)CC1 (configuration not stated)	-19	89	99	66*	101	-3
N#CC(c1ccc(O)cc1)N1CCOCC1 (configuration not stated)	nt	93	97	nt	99	nt
COC(=O)c1cc(OC)c(OC)cc1NC(=O)Cn1nnc(-c2ccccc2Cl)n1	-1	93	35*	-1	58	2
CCOC(=O)C1(C(F)(F)F)N=C(c2cccnc2)OC(N2CCOCC2)=N1 (configuration not stated)	-6	100	78	-7	98	-5
O=S(=O)(Nc1ncnc2sc3c(c12)CCC3)c1ccc(Cl)s1	-2	100	81	63*	73	2
CCN(CCNC(=O)C1CCCN(Cc2nc(-c3ccc(OC)cc3)oc2C)C1)c1ccccc1 (configuration not stated)	-2	nt	32*	25	4.7*	3
Cc1ccc(-c2nnn(CC(=O)Nc3ccccc3-c3ccccc3)n2)c(-n2cnnn2)c1	0	96	98	24	97	-5
CCC(=O)Nc1c(C(=O)Nc2cccc(OC)c2)oc2ccccc12	-5	95	84	-7	89	-5

From PubChem BioAssay
